Assay outcomes from PubChem BioAssay.
Hits are enriched below; roughly 2.3% of the tested compounds scored in any of these assays.
TRPC4 agonist: opens the mouse TRPC4 cation channel; 310,000 compounds, 0.49% hits; B-score at 10 µM; AID 2237; Q9QUQ5; HEK293 TRPC4beta/mu-opioid, Fluo4 calcium fluorescence; active compounds read high;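 active = B-score above 5 SD of library B-scores, and initial fluorescence ratio not above library mean plus 5 SD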;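 also: positive B-score marks a calcium rise read as TRPC4 activation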
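System – HEK293 cells stably co-expressing mouse TRPC4beta and mu-opioid receptor · Signal – Fluo4 calcium-sensitive dye fluorescence, kinetic, 1 Hz baseline · Benchmarks – buffer (low) and maximal DAMGO (high) · Read-out – B score of integrated fluorescence ratio per well · Incubation – dye loading 45 min room temperature, 110 s kinetic read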
TRPC6 act: mouse TRPC6 channel activation. B-score at 10 µM. Q61143. HEK293-TRPC6 membrane potential dye fluorescence; active compounds read high. 310,000 compounds, 0.13% hits;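 active = B-score of the integrated fluorescence ratio above library mean plus 3 SD, and starting fluorescence ratio within library mean plus 5 SD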;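 also: higher score means more depolarization so channel activation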
Target sequence (Q61143 whole entry, looked up): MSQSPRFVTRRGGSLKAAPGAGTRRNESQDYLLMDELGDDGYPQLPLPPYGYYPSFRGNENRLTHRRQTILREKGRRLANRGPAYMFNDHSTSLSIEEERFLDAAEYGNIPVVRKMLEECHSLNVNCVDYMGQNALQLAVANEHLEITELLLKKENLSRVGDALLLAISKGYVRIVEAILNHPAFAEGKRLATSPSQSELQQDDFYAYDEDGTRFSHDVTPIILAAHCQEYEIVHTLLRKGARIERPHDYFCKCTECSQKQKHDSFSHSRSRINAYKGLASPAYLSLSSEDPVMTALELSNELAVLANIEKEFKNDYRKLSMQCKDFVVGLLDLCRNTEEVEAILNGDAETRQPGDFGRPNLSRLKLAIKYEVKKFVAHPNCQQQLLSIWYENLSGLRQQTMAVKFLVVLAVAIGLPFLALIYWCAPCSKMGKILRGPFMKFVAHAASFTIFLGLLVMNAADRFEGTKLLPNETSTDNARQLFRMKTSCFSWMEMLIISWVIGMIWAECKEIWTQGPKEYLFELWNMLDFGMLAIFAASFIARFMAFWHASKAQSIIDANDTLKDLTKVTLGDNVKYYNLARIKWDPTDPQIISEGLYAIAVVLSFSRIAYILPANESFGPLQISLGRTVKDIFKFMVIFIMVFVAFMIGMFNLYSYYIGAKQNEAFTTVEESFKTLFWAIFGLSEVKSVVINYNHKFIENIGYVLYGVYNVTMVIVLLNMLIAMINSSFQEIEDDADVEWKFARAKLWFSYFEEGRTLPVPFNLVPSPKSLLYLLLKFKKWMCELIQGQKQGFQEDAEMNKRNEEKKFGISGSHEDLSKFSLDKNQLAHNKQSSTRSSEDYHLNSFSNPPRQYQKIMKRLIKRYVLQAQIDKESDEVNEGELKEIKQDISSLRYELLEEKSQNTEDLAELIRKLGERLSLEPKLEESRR
TRPC6 inhibitor: blocks the mouse TRPC6 cation channel. 310,000 compounds, 1.1% hits. Q61143. B-score at 10 µM. HEK293-TRPC6, membrane potential dye, ACh-evoked depolarization; active compounds read low;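 active = B-score under library mean minus 3 SD, initial fluorescence not abnormally high, positive integrated signal ratio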;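 also: B-score derived from integrated fluorescence ratio over the kinetic read; more negative B-score means stronger inhibition of depolarization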
TRPC4 inh: inhibitors of mouse TRPC4 channel. Q9QUQ5. HEK293 TRPC4beta/mu-opioid, DAMGO-evoked Fluo4 calcium flux; active compounds read low. B-score at 10 µM. 300,000 compounds, 0.39% hits. AID 2247;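 active = B-score over 3 SD under the library average, no early fluorescence shift, positive overall ratio signal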
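material = TRPC4beta/mu-opioid receptor HEK293 cell line | probe or stimulus = sequential submaximal and maximal DAMGO stimulation | compound dosing = one concentration per compound | measured by = Fluo4 Ca2+ flux fluorescence | evaluation = integrated fluorescence ratio relative to baseline, converted to per-well B score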
TRPC4 PAM: allosteric potentiators of mouse TRPC4 channel | HEK293 TRPC4beta/mu-opioid, DAMGO EC20, Fluo-4 Ca2+ flux; active compounds read high | B-score at 10 µM | 310,000 compounds, 0.42% hits;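 active = B-score of calcium response area above 5 SD of library B-scores, with initial fluorescence ratio within 5 SD of library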;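 also: B-score of integrated fluorescence ratio over time as area under calcium response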
An asterisk follows results filed as active; i = inactive; / = not tested or not shown.

SMILES	TRPC4 agonist	TRPC6 act	TRPC6 inhibitor	TRPC4 inh	TRPC4 PAM
Cc1ccc(-c2nc(SC(C)C(=O)c3c(N)n(C)c(=O)n(C)c3=O)n[nH]2)cc1 (stereo not given)	i	i	i	i	i
Cc1ccc(SCCNCc2ccco2)cc1	i	i	i	i	10*
Cc1ccc(OCCC(=O)N(CCC(C)C)c2c(N)n(Cc3ccccc3)c(=O)[nH]c2=O)cc1	i	i	i	i	i
O=C(O)CCC(=O)NN1C(=O)c2ccccc2NC1c1ccc(F)cc1 (stereo not given)	i	i	i	i	11*
COc1ccc(C(=O)N2CCN(Cc3ccc4c(c3)OCO4)CC2)cc1[N+](=O)[O-]	i	i	i	i	i
O=C(c1ccccc1)N1CCN(Cc2cccc(Oc3ccccc3)c2)CC1	i	17*	-11*	i	i
CN(CCNS(=O)(=O)c1ccc2c(c1)oc(=O)n2C)Cc1ccccc1	i	i	i	i	19*
CCC1=NN(C(=O)c2ccc(Cl)cc2)C(O)(c2ccccc2)C1 (stereo not given)	i	i	i	i	i
Cc1cc(=O)n2[nH]c(N)c(N=Nc3ccccc3)c2n1	i	i	i	i	i
Cc1cccc(OCCCCCn2ccnc2)c1	i	i	i	i	14*
Clc1cccc(Cl)c1C[n+]1ccc2ccccc2c1	i	i	i	i	i
Cc1ccc(S(=O)(=O)Nc2cccc(NC(=O)CN3CCCCC3)c2)cc1	i	i	i	i	i
COc1ccc(CN2CCNC(=O)C2CC(=O)NC2CCCC2)c(C)c1C (stereo not given)	i	i	i	-6*	i
CCN(CC)CCCn1c2c(c(SCC(=O)Nc3cccc4ccccc34)nc1=O)CCC2	i	i	i	i	i
CC(C)C(NS(=O)(=O)c1ccc2c(c1)Cc1cc(S(=O)(=O)NC(C(=O)O)C(C)C)ccc1-2)C(=O)O (stereo not given)	i	i	i	i	i
CCN1C(=NCCc2ccccn2)N[C@@H](c2cccc(F)c2)C(C(=O)OC)=C1C	i	i	i	i	i
N=c1oc2ccc(Cl)cc2cc1C(=O)NC1CCCCCC1	i	i	i	i	18*
CC1(c2ccc(OC(F)F)cc2)NC(=O)N(CC(=O)Nc2ccccc2)C1=O (stereo not given)	68*	i	i	i	i
CCOC(=O)C1(CCOc2ccccc2)CCN(Cc2cnc(C)s2)CC1	115*	i	i	i	i
O=C(c1cc2c(F)cccc2s1)N1CCCC1	i	i	i	i	i
CCN(CC)CCCNCC(=O)Nc1ccc2c(c1)CCC2	i	i	i	i	i
CCCC1=C(C(=O)OCC)C(c2cc(Cl)cc(OC)c2OCC(=O)OCC)NC(=O)N1 (stereo not given)	i	i	i	i	22*
Cc1nnc2ccc(-c3cccc(NC(=O)c4ccc(Br)o4)c3)nn12	i	i	i	i	i
COc1ccccc1NC(=O)OCC#CCOC(=O)Nc1ccccc1OC	i	i	i	i	i
O/N=C/c1cccc[n+]1CCCCCC[n+]1ccccc1/C=N/O	i	i	i	i	i
SMILES	TRPC4 agonist	TRPC6 act	TRPC6 inhibitor	TRPC4 inh	TRPC4 PAM
CCOC(=O)C1=C(C)NC(SC)=C(C#N)C1CC(C)C (stereo not given)	i	i	i	i	i
O=C1COc2ccc(S(=O)(=O)N3CCCC3)cc2N1	i	i	i	i	i
COc1ccc(S(=O)(=O)N2CCCCC2)cc1NC(=O)c1ccc([N+](=O)[O-])o1	i	i	i	i	i
OCC1(CCc2ccccc2)CCN(Cc2ccccc2Cl)CC1	69*	i	i	i	i
Cn1c(-c2ccccc2)cnc1NCc1ccccc1	i	i	i	-6*	i
Cc1ccc(C2=NN(S(=O)(=O)c3ccccc3)C(c3ccccc3O)C2)cc1 (stereo not given)	i	i	i	i	13*
COc1ccc(C(CNc2ccc(C(F)(F)F)cn2)N(C)C)cc1OC (stereo not given)	i	i	i	-6*	i
O=C(OCC(=O)N1CCCc2ccccc21)c1cc(Cl)ccc1O	i	i	i	i	i
S=C(Nc1ccc(Oc2ccccc2)cc1)N1CCOCC1	i	i	i	i	i
O=C(c1cc2c(ccc3ccccc32)o1)N1CCN(c2ncc(C(F)(F)F)cc2Cl)CC1	80*	i	i	i	i
Cc1ccc(-c2ccc3c(c2)S(=O)(=O)c2ccccc2C3=O)cc1	i	i	i	i	29*
Brc1ccc2[nH]c3c(NCc4ccccn4)ncnc3c2c1	61*	i	i	i	i
CC(C)Cn1c(-c2csc(C(C)C)c2)n[nH]c1=S	i	i	i	i	13*
O=C(c1ccccc1)c1ccc(OCC(O)CNC2CCCc3ccccc32)cc1 (stereo not given)	i	i	i	i	i
Cc1ccc(NS(=O)(=O)c2cc([N+](=O)[O-])ccc2NNC(=S)Nc2cc(C)ccc2C)c(C)c1	i	i	i	i	16*
CC(C)(C)C(=O)Nc1sc2c(c1C#N)CCN(Cc1ccccc1)C2	i	13*	i	i	i
C=CCNC(=S)N/N=C/c1ccc(C(C)(C)C)cc1	i	i	i	-6*	i
Clc1ccc(OCCn2ccnc2)c(Cl)c1	i	i	i	i	14*
CC(OC(=O)CCOc1ccccc1)C(=O)NC1CC1 (stereo not given)	i	i	i	i	i
O=C(NC1CCN(Cc2ccccc2)CC1)C1CCCN(S(=O)(=O)c2cccc3nonc23)C1 (stereo not given)	i	i	i	i	10*
CC(C)N1CCN(Cc2ccoc2)CC1CCO (stereo not given)	i	i	i	i	i
COC(=O)c1cc(OC(=O)c2ccc(=O)[nH]c2)cc(C(=O)OC)c1	i	i	i	i	i
COc1ccc(NC(=O)c2ccccc2N2C(=O)C3C4C=CC(C5CC45)C3C2=O)c(OC)c1 (stereo not given)	i	i	i	i	i
COc1ccc(N2CCN(C3CCCN(C(=O)CSC)C3)CC2)cc1 (stereo not given)	i	i	i	i	i
COc1ccc(C(CNC(=O)C2CC(=O)N(Cc3ccc(C)cc3)C2)N(C)C)cc1 (stereo not given)	66*	i	i	i	i
